Results on four molecules are retold here after ChEMBL document CHEMBL1687818, “Mechanistic studies of the inactivation of TEM-1 and P99 by NXL104, a novel non-beta-lactam beta-lactamase inhibitor” (Antimicrob Agents Chemother, 2010).

As a reminder, the IC50 is the point on the concentration scale where inhibition reaches its midpoint. A word on the Ki: it is the equilibrium dissociation constant of an inhibitor or competing ligand from its target. The low end stands for a stronger hold on the target, the high end for a looser hold on the target.

A short description of experiment [1]: Inhibition of beta-lactamase TEM- 1 assessed as nitrocefin hydrolysis after 5 mins enzyme-compound preincubation. The essentials: (§1)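 Enzyme and inhibitor were preincubated 5 min at 37°C. The inhibitor was tested at 11 concentrations from 1 nM to 100 µM. Final enzyme concentrations were TEM-1 0.25 nM, CTX-M-15 0.35 nM, KPC-2 3 nM and SHV-4 6 nM. Nitrocefin was at 100 µM. Initial rates were read at 485 nm over the first minute. Each value is the mean of at least two independent experiments.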

Experiment [2] can be described thus: Inhibition of beta-lactamase SHV-4 assessed as nitrocefin hydrolysis after 5 mins enzyme-compound preincubation. An outline of the steps:
as §1

Experiment [3] in a line: Inhibition of beta-lactamase CTX-M-15 assessed as nitrocefin hydrolysis after 5 mins enzyme-compound preincubation.
The nature of experiment [4]: Inhibition of beta-lactamase KPC-2 assessed as nitrocefin hydrolysis after 5 mins enzyme-compound preincubation. The essentials:
as §1

The nature of experiment [5]: Inhibition of beta-lactamase TEM-1 after 5 seconds incubation with nitrocefin substrate by spectrophotometry. An outline of the steps:
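Direct competition with reporter substrate at 37°C: inhibitor concentrations were premixed with 100 µM nitrocefin, and the reaction was started with 0.25 nM purified TEM-1. Nitrocefin hydrolysis was followed spectrophotometrically at 485 nm. Initial velocity over the first 5 s was compared with the no-inhibitor control, and KI was derived by equation 2. Means of at least two independent experiments.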

Experiment [6] concerns the target T1, Beta-lactamase (Enterobacter cloacae, UniProt P05364). Kind of experiment: Inhibition of Enterobacter cloacae beta-lactamase P99 after 5 seconds incubation with nitrocefin substrate by spectrophotometry.
Experiment [7] concerns the target T1, Beta-lactamase. As to the kind of experiment: Inhibition of Enterobacter cloacae beta-lactamase P99 assessed as nitrocefin hydrolysis after 5 mins enzyme-compound preincubation.

T1 sequence (P05364 whole entry): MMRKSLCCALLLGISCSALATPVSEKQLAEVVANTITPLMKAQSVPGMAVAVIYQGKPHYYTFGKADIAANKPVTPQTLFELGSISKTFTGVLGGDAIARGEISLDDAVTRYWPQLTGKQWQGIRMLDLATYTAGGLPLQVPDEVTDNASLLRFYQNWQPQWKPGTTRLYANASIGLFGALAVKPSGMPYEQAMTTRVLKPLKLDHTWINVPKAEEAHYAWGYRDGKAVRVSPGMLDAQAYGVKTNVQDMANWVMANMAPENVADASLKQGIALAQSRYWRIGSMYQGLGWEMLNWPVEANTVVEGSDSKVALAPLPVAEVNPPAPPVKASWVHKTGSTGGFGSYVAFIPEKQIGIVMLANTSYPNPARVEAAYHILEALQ

Turning to `CC1(C)[C@H](C(=O)O)N2C(=O)C[C@H]2S1(=O)=O` [SULBACTAM], the IC50 was 1560 nM in experiment [1], 260 nM in experiment [2], 230 nM in experiment [3] and 57000 nM in experiment [4].

As to `O=C(O)[C@H]1/C(=C/CO)O[C@@H]2CC(=O)N21` [CLAVULANIC ACID], the IC50 is 58 nM in experiment [1], 4 nM in experiment [2] and over 100000 nM in experiment [4]. The inhibition constant (Ki) in experiment [5] was found to be 800 nM.

In the case of `C[C@]1(Cn2ccnn2)[C@H](C(=O)O)N2C(=O)C[C@H]2S1(=O)=O` [TAZOBACTAM], the IC50 in experiment [1] was 32 nM; in experiment [2] it was 55 nM; in experiment [3], 6 nM; in experiment [4], 50000 nM. In experiment [5], this molecule returned a Ki of 30 nM.

`NC(=O)[C@@H]1CC[C@@H]2CN1C(=O)N2OS(=O)(=O)O` (relative stereo) [AVIBACTAM]: the IC50 worked out at 8 nM in experiment [1]; 3 nM in experiment [2]; 5 nM in experiment [3]; 170 nM in experiment [4]; 100 nM at Beta-lactamase [7]. The results for the Ki (on Beta-lactamase [6]; in experiment [5]) were 7700 nM and 260 nM, respectively.
